Calls of active or inactive are those of the source. The rule behind the calls is not given here.
Assays:
[1] = Cytotoxicity against human fibroblast at 300 uM after 24 hrs by MTT assay; type: cell-based
[2] = target: T1, Lysosomal acid glucosylceramidase (Homo sapiens, UniProt P04062); assay: Inhibition of recombinant beta-glucocerebrosidase after 10 mins by fluorimetry
T1 sequence (P04062 whole entry): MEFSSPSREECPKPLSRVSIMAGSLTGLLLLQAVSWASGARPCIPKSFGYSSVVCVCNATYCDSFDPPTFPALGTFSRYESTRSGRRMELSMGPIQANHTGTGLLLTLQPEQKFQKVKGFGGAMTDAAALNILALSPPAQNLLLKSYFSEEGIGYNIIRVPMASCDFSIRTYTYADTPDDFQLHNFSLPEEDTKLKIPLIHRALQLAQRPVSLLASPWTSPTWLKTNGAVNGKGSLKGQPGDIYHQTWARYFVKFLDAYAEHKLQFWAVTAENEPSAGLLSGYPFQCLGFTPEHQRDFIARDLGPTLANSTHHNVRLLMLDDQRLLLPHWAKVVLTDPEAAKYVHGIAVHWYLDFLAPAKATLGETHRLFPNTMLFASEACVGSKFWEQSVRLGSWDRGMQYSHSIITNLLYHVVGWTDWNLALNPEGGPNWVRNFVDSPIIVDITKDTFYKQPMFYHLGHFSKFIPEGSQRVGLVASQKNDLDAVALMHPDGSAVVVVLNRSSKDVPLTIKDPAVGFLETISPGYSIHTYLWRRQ
Summary of the method: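 Imiglucerase (0.1 mg/mL stock) in McIlvaine buffer, pH 5.2 or 7.4, with 0.2% sodium taurocholate and 0.1% Triton X-100. Preincubated 30 min at 37 °C with or without inhibitor. Then 4 mM 4-methylumbelliferyl-β-D-glucopyranoside added for 10 min at 37 °C. Stopped with glycine/NaOH pH 10.6; 4-MU read at ex 355/em 460 nm. IC50 from % activity vs log[I], at least five concentrations.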

[3] = target: T2, Beta-galactosidase (Bos taurus) (UniProt Q58D55); assay: Inhibition of bovine liver beta-galactosidase at 0.1 mM
T2 sequence (whole entry): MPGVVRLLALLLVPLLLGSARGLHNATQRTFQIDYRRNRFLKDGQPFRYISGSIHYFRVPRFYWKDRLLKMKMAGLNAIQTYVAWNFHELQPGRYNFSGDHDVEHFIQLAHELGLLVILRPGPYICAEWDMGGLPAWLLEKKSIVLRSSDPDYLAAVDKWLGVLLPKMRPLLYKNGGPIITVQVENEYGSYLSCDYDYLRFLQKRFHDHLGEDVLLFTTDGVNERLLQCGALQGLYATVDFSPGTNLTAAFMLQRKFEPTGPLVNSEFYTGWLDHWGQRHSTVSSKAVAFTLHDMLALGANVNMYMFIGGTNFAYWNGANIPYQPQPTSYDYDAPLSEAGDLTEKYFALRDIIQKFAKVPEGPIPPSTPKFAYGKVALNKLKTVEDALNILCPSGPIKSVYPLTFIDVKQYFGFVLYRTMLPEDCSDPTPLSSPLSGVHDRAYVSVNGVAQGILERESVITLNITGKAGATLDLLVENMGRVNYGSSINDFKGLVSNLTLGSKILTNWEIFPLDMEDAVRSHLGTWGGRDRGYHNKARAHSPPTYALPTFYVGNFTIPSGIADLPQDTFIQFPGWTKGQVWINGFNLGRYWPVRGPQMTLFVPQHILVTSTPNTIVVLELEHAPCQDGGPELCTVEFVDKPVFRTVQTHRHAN

[4] = target: T1, Lysosomal acid glucosylceramidase; assay: Inhibition of recombinant beta-glucocerebrosidase at pH 5.2 after 10 mins by fluorimetry
Saccharomyces cerevisiae = assay: Inhibition of yeast alpha-glucosidase at 0.1 mM
Prunus dulcis = assay: Inhibition of sweet almond beta-glucosidase at 0.1 mM
[5] = Dissociation constant, pKa of the compound; type: physicochemical
Oryza sativa [6] = assay: Inhibition of rice alpha-glucosidase at 0.1 mM
[7] = target: T1, Lysosomal acid glucosylceramidase; assay: Inhibition of recombinant beta-glucocerebrosidase at pH 7.4 after 10 mins by fluorimetry
[8] = target: T1, Lysosomal acid glucosylceramidase; assay: Competitive inhibition of beta-glucocerebrosidase at pH 5.2 by Lineweaver-Burke plot analysis
[9] = target: T3, Lysosomal acid glucosylceramidase (Homo sapiens) (UniProt P04062); assay: Inhibition of beta-glucocerebrosidase in human fibroblast at 50 uM after 24 hrs by fluorescence assay
T3 sequence (whole entry): T1 sequence (P04062 whole entry)
Summary of the method: (§1)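 Wild-type human fibroblasts exposed to compound for 24 h (10, 20 or 50 μM, as listed) with 5 mM substrate. Cellular GCase activity then measured.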

Oryza sativa [10] = assay: Inhibition of rice alpha-galactosidase at 0.1 mM
[11] = target: T3, Lysosomal acid glucosylceramidase (Homo sapiens); assay: Binding affinity to recombinant beta-glucocerebrosidase assessed as enzymatic activity at 150 uM after 20 mins by thermal stabilization assay relative to control
[12] = target: T3, Lysosomal acid glucosylceramidase (Homo sapiens); assay: Binding affinity to recombinant beta-glucocerebrosidase assessed as enzymatic activity at 50 uM after 20 mins by thermal stabilization assay relative to control
[13] = target: T3, Lysosomal acid glucosylceramidase (Homo sapiens); assay: Binding affinity to recombinant beta-glucocerebrosidase assessed as enzymatic activity at 100 uM after 40 mins by thermal stabilization assay relative to control
[14] = target: T3, Lysosomal acid glucosylceramidase (Homo sapiens); assay: Binding affinity to recombinant beta-glucocerebrosidase assessed as enzymatic activity at 100 uM after 60 mins by thermal stabilization assay relative to control
[15] = target: T3, Lysosomal acid glucosylceramidase (Homo sapiens); assay: Inhibition of beta-glucocerebrosidase in human fibroblast at 20 uM after 24 hrs by fluorescence assay; summary of the method: as §1
[16] = target: T3, Lysosomal acid glucosylceramidase (Homo sapiens); assay: Binding affinity to recombinant beta-glucocerebrosidase assessed as enzymatic activity at 150 uM after 60 mins by thermal stabilization assay relative to control
[17] = target: T3, Lysosomal acid glucosylceramidase (Homo sapiens); assay: Binding affinity to recombinant beta-glucocerebrosidase assessed as enzymatic activity at 150 uM after 40 mins by thermal stabilization assay relative to control
[18] = Selectivity index, ratio of CC50 for human fibroblast to Ki for beta-glucocerebrosidase
[19] = target: T3, Lysosomal acid glucosylceramidase (Homo sapiens); assay: Binding affinity to recombinant beta-glucocerebrosidase assessed as enzymatic activity at 100 uM after 20 mins by thermal stabilization assay relative to control
[20] = target: T3, Lysosomal acid glucosylceramidase (Homo sapiens); assay: Inhibition of beta-glucocerebrosidase in human fibroblast at 10 uM after 24 hrs by fluorescence assay; summary of the method: as §1
[21] = target: T3, Lysosomal acid glucosylceramidase (Homo sapiens); assay: Binding affinity to recombinant beta-glucocerebrosidase assessed as enzymatic activity at 50 uM after 60 mins by thermal stabilization assay relative to control
[22] = Cytotoxicity against human fibroblast after 24 hrs by MTT assay; type: cell-based; details: human fibroblasts
[23] = target: T3, Lysosomal acid glucosylceramidase (Homo sapiens); assay: Binding affinity to recombinant beta-glucocerebrosidase assessed as enzymatic activity at 50 uM after 40 mins by thermal stabilization assay relative to control

Compound | Activity [1] | IC50 [2] | inhibition [3] | IC50 [4] | inhibition (Saccharomyces cerevisiae) | inhibition (Prunus dulcis) | pKa [5] | inhibition (Oryza sativa [6]) | IC50 [7] | Ki [8] | inhibition [9] | inhibition (Oryza sativa [10]) | fold change (FC) [11] | fold change (FC) [12] | fold change (FC) [13] | fold change (FC) [14] | fold change (FC) [16] | fold change (FC) [17] | fold change (FC) [19] | fold change (FC) [21] | further results
CCCCN1C[C@H](O)[C@@H](O)[C@H](O)[C@H]1CO | Non-toxic | – | – | – | – | – | – | – | – | – | – | – | – | – | – | – | – | – | – | – | –
CCCOCCCCCCn1cc(CN[C@H]2[C@H](O)[C@@H](O)[C@H](O)[C@@H](O)[C@@H]2O)nn1 | Non-toxic | 7.41 µM | inactive | 7.4 µM | inactive | inactive | 7.1 | inactive | 6.2 µM | 2.4 µM | < 5% | inactive | – | – | – | – | – | – | – | – | –
CCCCCCCCCN1C[C@H](O)[C@@H](O)[C@H](O)[C@H]1CO | Non-toxic | – | – | – | – | – | – | – | – | – | – | – | – | – | – | – | – | – | – | – | –
CCCCCCCCCCCCCCn1cc(CN[C@H]2[C@H](O)[C@@H](O)[C@H](O)[C@@H](O)[C@@H]2O)nn1 | – | 0.0891 µM | inactive | 0.09 µM | inactive | inactive | 7.7 | inactive | 0.1 µM | 0.08 µM | Toxic | inactive | 2.67 | 2.82 | 7.48 | 13.2 | 9.4 | 5.91 | 2.88 | 13.8 | inhibition [15]: Toxic; Selectivity Index [18]: 237; inhibition [20]: 93%; CC50 at 24 h [22]: 19 µM; fold change (FC) [23]: 7.86
CCCCCCCCCn1cc(CN[C@H]2[C@H](O)[C@@H](O)[C@H](O)[C@@H](O)[C@@H]2O)nn1 | Non-toxic | 0.224 µM | inactive | 0.2 µM | inactive | inactive | 7.1 | inactive | 0.2 µM | 0.33 µM | 50% | inactive | 2.34 | 2.06 | 6.71 | 13 | 15.5 | 7.23 | 2.28 | 9.95 | Selectivity Index [18]: >=900; fold change (FC) [23]: 5.69
CCCCCCCCCn1cc(CCN[C@H]2[C@H](O)[C@@H](O)[C@H](O)[C@@H](O)[C@@H]2O)nn1 | Non-toxic | 44.7 µM | inactive | 44.7 µM | inactive | inactive | 9.1 | inactive | 11 µM | – | < 5% | inactive | 2.37 | 2.22 | 5.75 | 7.6 | 9.44 | 6.1 | 2.32 | 4.62 | fold change (FC) [23]: 4.54
CCCCn1cc(CN[C@H]2[C@H](O)[C@@H](O)[C@H](O)[C@@H](O)[C@@H]2O)nn1 | Non-toxic | 178 µM | inactive | 178 µM | inactive | inactive | 7.2 | inactive | – | – | < 5% | inactive | – | – | – | – | – | – | – | – | –

Source: ChEMBL document CHEMBL1155442, “Click chemistry approach to new N-substituted aminocyclitols as potential pharmacological chaperones for Gaucher disease” (J Med Chem, 2010)
